DAT uptake mod – changed human dopamine transporter uptake under cocaine IC80 | B-score at 10 µM | LLC-PK1 hDAT cells, [14C]-dopamine uptake with cocaine IC80; actives deviate in either direction | AID 449768 | Q01959 | actives 1.3% (n = 110,000);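 active means Z score or B-score, a plate-position-corrected score, falls beyond the plate's 99.7% confidence bounds, in either direction; inactive means both scores lie inside the 99.7% bounds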;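 further: scored against the spread of the other compound wells on the same plate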
LYP act – increases human PTPN22 phosphatase activity | Q9Y2R2 | recombinant LYP, DiFMUP fluorescence; 0 = plate median, 100 = signal doubled | activation, % at 2 µM | actives 0.11% (n = 96,000) | AID 697;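 active means activation at 2 µM above a set limit, the mean plus 5 SD, cut at about 37% in these data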
PTPN22 inh 2 – LYP (human) phosphatase inhibition; actives 0.21% (n = 96,000); inhibition, % at 2 µM; recombinant LYP catalytic domain, DiFMUP fluorescence; Q9Y2R2; AID 640;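 active means inhibition at 2 µM at or above a set limit, the screen mean plus 3 SD, cut at about 24% in these data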;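 further: 0% = DMSO with enzyme and 100% = enzyme fully blocked by orthovanadate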
HIV Rev-RRE inh – HIV Rev-RRE protein-RNA interaction inhibition; actives 0.79% (n = 97,000); Rev peptide-RRE RNA binding, FRET; inhibition, % at 8 µM;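 active means inhibition above the screen-wide mean plus 3 SD, cut at about 35% in these data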;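 further: 0% = median DMSO wells and 100% = median Neomycin B control wells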
Target sequence (P05866 whole entry, looked up): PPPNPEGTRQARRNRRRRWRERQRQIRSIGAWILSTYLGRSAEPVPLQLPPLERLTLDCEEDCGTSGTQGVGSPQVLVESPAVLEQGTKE
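Assay system: labelled RRE RNA duplex and labelled Rev peptide / Medium: HEPES pH 7.5 salt buffer with EDTA / Reagent: labelled Rev peptide / Schedule: 5 + 15 min at 25 °C / Signal: FRET, excitation 480 nm, emission 540 nm donor and 671 nm acceptor / Benchmarks: DMSO and neomycin B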
PLK1 inh – blocks human PLK1 kinase activity; recombinant PLK1 kinase, TR-FRET peptide phosphorylation; P53350; actives 0.53% (n = 97,000); AID 619; inhibition, % at 10 µM;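 active means inhibition of 50% or more in the single-concentration screen; inactive means inhibition below 50%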;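 further: 0% = DMSO max control and 100% = H-89 dihydrochloride min control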
PLK1 PBD inh – inhibitors of human Plk1 polo box domain binding. inhibition, %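 (tested at about 20 µM)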. P53350. Plk1 PBD phosphopeptide binding, fluorescence polarization. actives 0.13% (n = 97,000); in the data active means inhibition above about 34%, passing the limit was not always enough
* marks the source's active call; other numbers are inactive results; x = no result shown; [ ] = remark or other dose. Shown are actives, neighbours in structure and some others; about 2.7% of the full set was active somewhere.

SMILES	DAT uptake mod	LYP act	PTPN22 inh 2	HIV Rev-RRE inh	PLK1 inh	PLK1 PBD inh
S=c1sc2c(N3CCOCC3)ncnc2n1-c1ccccc1	-1.6	x	x	2	62*	21
CN(C)c1ccc(CNC23CC4CC(CC(C4)C2)C3)cc1	x	7	-4	-7	2	-16
O=C1[C@H]2[C@@H](C(=O)N1c1cc(Cl)cc(Cl)c1)[C@]1(C(=O)Nc3ccccc31)N1CCC[C@@H]21	3.8*	-4	4	15	-10	10
Cc1cccc(CN(CC(=O)N/N=C/c2cccs2)S(=O)(=O)c2ccc(Cl)cc2)c1	0.36	-15	18	6	-15	18
CC(=O)c1cc(NC(=O)c2cccc(C(F)(F)F)c2)c(=O)oc1/C=C/N(C)C	0.85	-1	4	127*[fluorescence artefact?]	-3	-40
O=C(c1ccco1)N1CCN(C(c2ccccc2)c2nnnn2C2CCCC2)CC1 (stereo not given)	0.87	-8	9	7	1	-8
Cc1cc(F)ccc1NCc1cc2c(cc1[N+](=O)[O-])OCO2	-8*	0	-2	7	-12	-8
Cc1nc(N2CCN(Cc3nc4ccccc4[nH]3)CC2)c2oc3ccccc3c2n1	2.5*	0	-3	2	-1	-7
Cn1nnc(C(O)CNCc2cccs2)n1 (stereo not given)	-0.0057	-4	2	3	-4	19
Cn1c(Cn2c(=O)sc3ccccc32)nnc1SCC(=O)NC1CCCC1	7.6*	x	x	x	x	x
O=C(O)C1=C[C@H](c2coc3ccccc3c2=O)C[C@H](OCc2ccc(CO)cc2)O1	-0.77	x	x	x	x	x
NS(=O)(=O)c1ccc(NC(=O)Cn2ncc3c2-c2ccccc2OC3)cc1	-1.3	-11	8	2	0	-2
CCCC(=O)Nc1nn(CCC)c2nc3ccccc3cc12	2.1*	-6	6	4	-11	14
Cc1ccc2[nH]c3c(c2c1)CN(C(=O)CN1CCSCC1)CC3	0.23	-2	1	36*	-8	-3
Cc1cccc(NC(=O)c2sc3nc4c(c(-c5cccs5)c3c2N)CN(C)CC4)c1	0.33	-3	5	71*	-8	-8
COC(=O)c1ccc(CSc2nnc(Nc3ccc(OC)cc3)s2)o1	-0.57	-4	8	4	-5	-15
S=c1[nH]nc(COc2ccccc2)n1/N=C/C(Cl)=C/c1ccccc1	1.2	-26	28*	-6	-12	3
CCCCn1nnnc1SCC(=O)NCc1ccco1	0.22	4	-6	-1	-2	-13
COc1ccc(OC(=O)c2cc(S(=O)(=O)N3CCCC3)ccc2Cl)cc1	-2.3*	-5	6	17	1	4
COc1ccc(NC(=O)CSc2nc3c(c(-c4cccs4)c2C#N)CN(C)CC3)cc1OC	1.6	10	-6	63*	-9	-5
COc1ccc2c(c1)O[C@@H](c1ccc3c(c1)OCO3)[C@H](OC(=O)Nc1cc(OC)c(OC)c(OC)c1)C2=O	1.6	x	x	x	x	x
Cc1cc(C)nc(SCc2nnc(SCC(=O)Nc3nccs3)n2Cc2ccco2)n1	2.2	7	-7	8	30	13
CSCCC1(C(=O)O)NC(c2ccccc2O)C2C(=O)N(C(C)C)C(=O)C21 (stereo not given)	-2.6*	0	0	7	-21	36
O=c1c2ccccc2oc2ccc(-c3ccc4[nH]ccc4c3)cc12	-0.48	x	x	x	x	x
COc1ccc(C2(CNC(=O)Cc3ccc(OC)c(OC)c3)CCOCC2)cc1	-1.1	7	-7	6	-13	-41
SMILES	DAT uptake mod	LYP act	PTPN22 inh 2	HIV Rev-RRE inh	PLK1 inh	PLK1 PBD inh
CCCN(CC1CC1)S(=O)(=O)c1ccc(-n2cnnn2)c(OC)c1	1	8	-7	8	-8	2
Cc1ccc(C(=O)c2c(NC(=O)c3cccnc3)sc3c2CCCC3)cc1	0.37	4	-2	11	-7	-16
Cc1ccc(Cn2ccc(NC(=O)c3c(-c4ccccc4Cl)noc3C)n2)cc1	3	-2	0	6	-12	-10
O=c1cc(-c2cccc3ccccc23)[nH][nH]1	2.4*	1	1	0	-8	-10
Cc1ccc(S(=O)(=O)Nc2c(C)n(C)n(-c3ccccc3)c2=O)cc1	-0.67	-1	3	13	1	16
O=C1C2C3C=CC(C3)C2C(=O)N1CCc1ccccc1 (stereo not given)	0.09	-11	11	8	-2	-1
O=C(Nc1ccc(Cl)cc1)N1CCN(c2ccc3nnc(-c4ccc(F)cc4)n3n2)CC1	2.8*	x	x	x	x	x
Nc1nonc1-c1nc2ccccc2n1CC(=O)N/N=C\c1ccc(-c2ccc(Cl)cc2)o1	0.14	-16	19	9	-11	11
C#C[C@]1(O)CC[C@H]2[C@@H]3[C@H](C)CC4=C(CCC(=O)C4)[C@H]3CC[C@@]21C	-0.13	x	x	x	x	x
O=C(Nc1c(C(=O)O)oc2ccc(Br)cc12)c1ccccc1	-0.2	x	x	7	51*	1
Cn1c(SCC(=O)NCc2ccco2)nnc1-c1c[nH]c2ccccc12	1.4	x	x	-1	65*	-15
CCOC(=O)N1CCC2(CC1)C(C#N)=C(N)Oc1c2sc2nc(C)cc(C)c12	0.61	-6	5	18	-9	3
COc1cc([C@@H]2[C@H]3CNCC=C3C(C#N)=C(N)C2(C#N)C#N)ccc1OC(C)C	0.15	2	-6	50*	-3	-13
COc1ccc2[nH]c(C)c(C(=O)CN3CCOCC3)c2c1	-3*	-2	-1	10	-3	-5
Cc1nn2c([nH]c(=O)c3ccccc32)c1C=O	-0.15	-2	5	5	-15	1
CCc1ccc(CNCCSc2nnnn2C)cc1	0.25	-2	0	2	6	6
COc1ccccc1NC(=O)CSc1nnc(-c2ccccc2)o1	0.22	x	x	7	58*	-8
O=C(CCC1CCCC1)c1c(O)c2ccccc2oc1=O	-3.2*	2	-5	1	-18	47
C=CCn1c(=O)/c(=C/c2ccc(C)o2)s/c1=C(/C#N)C(=O)c1ccccc1	-0.069	-3	0	118*[fluorescence artefact?]	-12	-71
COc1ccc(CC(=O)Nc2cccc(-c3nnc(-c4ccc(C)cc4)o3)c2)cc1OC	1.7	x	x	x	x	x
N#CC(C(=O)NCCc1ccccc1)c1nc2ccccc2nc1N1CCCCC1 (stereo not given)	0.46	-4	1	8	-31	11
O=[N+]([O-])c1cc(/C=N\Nc2nccs2)ccc1O	x	-38	40*	-5	-9	-9
CCN(CC)c1ccc(/C=c2\sc3nnc(-c4ccccc4Cl)n3c2=O)cc1	0.94	7	-6	134*[fluorescence artefact?]	-26	-239
